Laboratory results published in ChEMBL document CHEMBL1152541, “Staurosporine tethered peptide ligands that target cAMP-dependent protein kinase (PKA): optimization and selectivity profiling” (Bioorg Med Chem, 2009).
Blank lines part the entries; values can stand above or below the compound they belong to. *1 amine or outer side, *2 acyl side, *3 side chain or, on linkers, in order; H or OH if unused. Where a SMILES comes first, the peptide text is derived from it. Bridges are numbered along the chain shown (N, C = ends). [ ]: non-standard residue; d: D form. The star is where a group is joined. Staurosporine = CO[C@@H]1[C@H](N(C)*)C[C@H]2O[C@]1(C)n1c3ccccc3c3c4c(c5c6ccccc6n2c5c31)C(=O)NC4; Suc = O=C(CCC(=O)[*:2])[*:1]; Dap = NC[C@H](N)C(=O)O; βAla = NCCC(=O)O

What was measured:
[1] = molecular target: T1, Protein kinase C epsilon type (Homo sapiens) (UniProt Q02156); assay: Binding affinity to human PRKCepsilon at 500 nM by cell-based competition binding assay relative to control in presence of DTT
T1 sequence (whole entry): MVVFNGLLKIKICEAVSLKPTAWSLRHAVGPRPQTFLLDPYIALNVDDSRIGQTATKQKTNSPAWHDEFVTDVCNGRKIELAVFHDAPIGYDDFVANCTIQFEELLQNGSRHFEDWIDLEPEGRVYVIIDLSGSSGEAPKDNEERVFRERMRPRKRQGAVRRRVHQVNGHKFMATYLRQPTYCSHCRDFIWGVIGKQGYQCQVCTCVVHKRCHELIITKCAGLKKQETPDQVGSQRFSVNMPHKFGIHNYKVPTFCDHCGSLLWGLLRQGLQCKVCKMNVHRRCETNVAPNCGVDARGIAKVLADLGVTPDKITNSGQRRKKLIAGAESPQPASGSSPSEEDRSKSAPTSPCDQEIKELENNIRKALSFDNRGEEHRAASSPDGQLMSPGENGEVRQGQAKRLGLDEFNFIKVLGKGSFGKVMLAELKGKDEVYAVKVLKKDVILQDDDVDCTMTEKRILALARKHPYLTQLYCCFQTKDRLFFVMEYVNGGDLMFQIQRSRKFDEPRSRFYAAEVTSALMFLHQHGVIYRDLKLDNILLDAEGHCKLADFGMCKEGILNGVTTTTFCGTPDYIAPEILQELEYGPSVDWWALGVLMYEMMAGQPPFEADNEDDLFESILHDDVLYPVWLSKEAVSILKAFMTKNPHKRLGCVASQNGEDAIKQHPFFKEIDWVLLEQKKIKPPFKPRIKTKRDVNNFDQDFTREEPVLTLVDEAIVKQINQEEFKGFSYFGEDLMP

[2] = molecular target: T2, Serine/threonine-protein kinase Chk1 (Homo sapiens) (UniProt O14757); assay: Ratio of compound to staurosporine binding affinity to CHK1 in presence of DTT
T2 sequence (whole entry): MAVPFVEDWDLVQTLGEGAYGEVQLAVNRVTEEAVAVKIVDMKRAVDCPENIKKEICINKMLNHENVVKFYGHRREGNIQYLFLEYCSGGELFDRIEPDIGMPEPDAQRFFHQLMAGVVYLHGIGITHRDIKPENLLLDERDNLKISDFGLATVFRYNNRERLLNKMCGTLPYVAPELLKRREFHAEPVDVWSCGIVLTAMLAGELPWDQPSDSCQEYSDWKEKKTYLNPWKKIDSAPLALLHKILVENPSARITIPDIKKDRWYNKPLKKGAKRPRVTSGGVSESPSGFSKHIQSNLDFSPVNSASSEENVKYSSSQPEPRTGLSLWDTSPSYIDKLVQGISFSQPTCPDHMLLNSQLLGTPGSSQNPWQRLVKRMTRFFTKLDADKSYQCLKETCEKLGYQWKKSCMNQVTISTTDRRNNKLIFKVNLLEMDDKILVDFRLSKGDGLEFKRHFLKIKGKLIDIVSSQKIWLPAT

[3] = molecular target: Serine/threonine-protein kinase PAK 1 (Homo sapiens) (UniProt Q13153); assay: Binding affinity to human PAK1 at 500 nM by cell-based competition binding assay relative to control in presence of DTT
Serine/threonine-protein kinase PAK 1 (Homo sapiens), sequence (Q13153 whole entry): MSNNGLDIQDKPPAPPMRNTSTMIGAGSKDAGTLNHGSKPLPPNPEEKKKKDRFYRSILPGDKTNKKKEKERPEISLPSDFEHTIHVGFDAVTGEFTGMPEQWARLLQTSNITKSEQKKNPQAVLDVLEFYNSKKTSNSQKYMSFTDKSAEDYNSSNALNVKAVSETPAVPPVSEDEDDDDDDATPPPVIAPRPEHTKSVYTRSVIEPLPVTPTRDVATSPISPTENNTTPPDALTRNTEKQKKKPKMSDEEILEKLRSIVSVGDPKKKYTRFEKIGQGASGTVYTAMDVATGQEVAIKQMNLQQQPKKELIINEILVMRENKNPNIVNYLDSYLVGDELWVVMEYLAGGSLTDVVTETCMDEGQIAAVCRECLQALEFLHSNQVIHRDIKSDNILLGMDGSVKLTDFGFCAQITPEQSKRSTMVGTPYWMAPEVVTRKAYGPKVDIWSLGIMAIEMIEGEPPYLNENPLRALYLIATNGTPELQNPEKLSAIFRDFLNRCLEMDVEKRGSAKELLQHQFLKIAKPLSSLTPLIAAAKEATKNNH

[4] = molecular target: Receptor-type tyrosine-protein kinase FLT3 (Homo sapiens) (UniProt P36888); assay: Binding affinity to human FLT3 at 200 nM by cell-based competition binding assay relative to control in presence of DTT
Receptor-type tyrosine-protein kinase FLT3 (Homo sapiens), sequence (P36888 whole entry): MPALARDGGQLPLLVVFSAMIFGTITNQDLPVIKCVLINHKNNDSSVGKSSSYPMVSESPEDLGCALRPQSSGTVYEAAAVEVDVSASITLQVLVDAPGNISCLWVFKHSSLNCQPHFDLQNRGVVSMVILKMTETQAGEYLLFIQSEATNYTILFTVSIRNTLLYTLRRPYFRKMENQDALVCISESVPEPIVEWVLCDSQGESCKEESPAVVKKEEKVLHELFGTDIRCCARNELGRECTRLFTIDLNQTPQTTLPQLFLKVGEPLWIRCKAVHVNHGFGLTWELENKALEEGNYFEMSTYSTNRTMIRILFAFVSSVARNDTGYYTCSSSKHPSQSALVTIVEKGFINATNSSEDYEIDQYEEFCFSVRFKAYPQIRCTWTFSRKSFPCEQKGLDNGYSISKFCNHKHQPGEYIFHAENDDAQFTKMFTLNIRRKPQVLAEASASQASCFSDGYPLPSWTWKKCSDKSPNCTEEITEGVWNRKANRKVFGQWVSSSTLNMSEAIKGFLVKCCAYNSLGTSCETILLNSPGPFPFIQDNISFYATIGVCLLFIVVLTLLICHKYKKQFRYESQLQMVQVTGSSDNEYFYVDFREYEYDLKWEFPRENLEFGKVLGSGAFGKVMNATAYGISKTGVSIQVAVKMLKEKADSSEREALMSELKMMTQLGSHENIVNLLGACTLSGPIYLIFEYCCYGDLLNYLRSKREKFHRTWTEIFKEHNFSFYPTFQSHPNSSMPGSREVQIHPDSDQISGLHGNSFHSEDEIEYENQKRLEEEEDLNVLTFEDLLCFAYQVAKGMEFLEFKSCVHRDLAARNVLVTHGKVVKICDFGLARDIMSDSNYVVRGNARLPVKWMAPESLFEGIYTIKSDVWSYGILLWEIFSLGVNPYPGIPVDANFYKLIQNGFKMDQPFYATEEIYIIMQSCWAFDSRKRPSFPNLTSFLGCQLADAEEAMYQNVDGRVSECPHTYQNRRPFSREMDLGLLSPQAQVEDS
How it was run: (§1)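 Commercial (Ambit) competitive kinase-binding panel of 90 kinases measured the binding profile. Run under reducing conditions of 7.5 mM DTT. Binding is expressed relative to control.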

[5] = molecular target: T3, Tyrosine-protein kinase JAK3 (Homo sapiens) (UniProt P52333); assay: Binding affinity to human JAK3 kinase domain 2 at 200 nM by cell-based competition binding assay relative to control in presence of DTT
T3 sequence (whole entry): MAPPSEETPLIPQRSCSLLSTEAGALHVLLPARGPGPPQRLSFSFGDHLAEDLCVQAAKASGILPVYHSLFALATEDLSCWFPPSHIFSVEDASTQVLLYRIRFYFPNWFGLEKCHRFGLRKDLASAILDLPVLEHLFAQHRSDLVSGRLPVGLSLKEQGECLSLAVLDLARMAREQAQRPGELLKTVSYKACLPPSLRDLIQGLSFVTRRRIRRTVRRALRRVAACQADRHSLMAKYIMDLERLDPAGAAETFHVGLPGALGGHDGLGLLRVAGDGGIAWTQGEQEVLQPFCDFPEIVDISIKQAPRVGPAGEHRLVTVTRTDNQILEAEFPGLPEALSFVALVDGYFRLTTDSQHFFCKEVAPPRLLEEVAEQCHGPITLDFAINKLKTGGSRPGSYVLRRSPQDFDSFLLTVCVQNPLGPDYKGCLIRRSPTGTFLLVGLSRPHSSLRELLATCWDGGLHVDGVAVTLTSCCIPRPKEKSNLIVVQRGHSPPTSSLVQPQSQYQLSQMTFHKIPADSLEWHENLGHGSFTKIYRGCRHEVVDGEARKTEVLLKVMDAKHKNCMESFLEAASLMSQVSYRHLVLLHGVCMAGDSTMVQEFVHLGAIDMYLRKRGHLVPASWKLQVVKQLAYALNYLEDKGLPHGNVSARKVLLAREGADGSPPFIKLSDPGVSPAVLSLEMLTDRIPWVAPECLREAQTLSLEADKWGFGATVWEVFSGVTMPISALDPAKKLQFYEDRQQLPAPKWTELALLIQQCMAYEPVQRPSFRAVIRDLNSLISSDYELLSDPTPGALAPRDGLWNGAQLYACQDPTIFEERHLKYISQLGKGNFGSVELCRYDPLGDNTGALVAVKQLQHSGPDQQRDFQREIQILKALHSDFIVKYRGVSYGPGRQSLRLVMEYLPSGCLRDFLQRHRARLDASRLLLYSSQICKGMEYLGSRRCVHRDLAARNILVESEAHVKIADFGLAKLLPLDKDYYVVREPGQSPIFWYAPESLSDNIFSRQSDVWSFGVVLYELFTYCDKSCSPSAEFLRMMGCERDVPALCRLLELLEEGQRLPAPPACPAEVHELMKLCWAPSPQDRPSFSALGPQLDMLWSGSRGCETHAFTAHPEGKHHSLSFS
How it was run: (§2)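 Competition binding screen (Ambit) across a panel of 90 kinases, scoring test ligand displacement of each kinase's binding relative to control. The screen ran under reducing conditions with 7.5 mM DTT.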

[6] = molecular target: Dual specificity tyrosine-phosphorylation-regulated kinase 1B (Homo sapiens) (UniProt Q9Y463); assay: Binding affinity to human DYRK1B at 50 nM by cell-based competition binding assay relative to control in presence of DTT; how it was run: as §1
Dual specificity tyrosine-phosphorylation-regulated kinase 1B (Homo sapiens), sequence (Q9Y463 whole entry, looked up): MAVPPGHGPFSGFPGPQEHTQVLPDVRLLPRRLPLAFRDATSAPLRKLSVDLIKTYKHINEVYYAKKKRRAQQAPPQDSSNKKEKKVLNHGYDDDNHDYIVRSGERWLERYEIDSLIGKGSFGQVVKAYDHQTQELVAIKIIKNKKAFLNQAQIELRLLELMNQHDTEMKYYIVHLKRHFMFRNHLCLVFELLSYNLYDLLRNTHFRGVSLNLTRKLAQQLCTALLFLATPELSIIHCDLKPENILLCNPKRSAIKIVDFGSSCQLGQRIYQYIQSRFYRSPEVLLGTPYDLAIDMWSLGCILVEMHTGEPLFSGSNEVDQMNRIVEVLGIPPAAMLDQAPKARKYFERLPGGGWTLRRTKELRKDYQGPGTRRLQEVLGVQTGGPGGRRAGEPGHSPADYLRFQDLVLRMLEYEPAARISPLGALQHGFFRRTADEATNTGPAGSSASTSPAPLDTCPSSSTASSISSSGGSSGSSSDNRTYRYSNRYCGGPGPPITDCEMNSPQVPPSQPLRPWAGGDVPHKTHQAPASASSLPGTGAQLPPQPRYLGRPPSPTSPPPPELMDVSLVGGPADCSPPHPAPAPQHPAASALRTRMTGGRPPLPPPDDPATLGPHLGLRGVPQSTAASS

[7] = molecular target: Serine/threonine-protein kinase PLK3 (Homo sapiens) (UniProt Q9H4B4); assay: Binding affinity to human PLK3 at 50 nM by cell-based competition binding assay relative to control in presence of DTT
Serine/threonine-protein kinase PLK3 (Homo sapiens), sequence (Q9H4B4 whole entry, looked up): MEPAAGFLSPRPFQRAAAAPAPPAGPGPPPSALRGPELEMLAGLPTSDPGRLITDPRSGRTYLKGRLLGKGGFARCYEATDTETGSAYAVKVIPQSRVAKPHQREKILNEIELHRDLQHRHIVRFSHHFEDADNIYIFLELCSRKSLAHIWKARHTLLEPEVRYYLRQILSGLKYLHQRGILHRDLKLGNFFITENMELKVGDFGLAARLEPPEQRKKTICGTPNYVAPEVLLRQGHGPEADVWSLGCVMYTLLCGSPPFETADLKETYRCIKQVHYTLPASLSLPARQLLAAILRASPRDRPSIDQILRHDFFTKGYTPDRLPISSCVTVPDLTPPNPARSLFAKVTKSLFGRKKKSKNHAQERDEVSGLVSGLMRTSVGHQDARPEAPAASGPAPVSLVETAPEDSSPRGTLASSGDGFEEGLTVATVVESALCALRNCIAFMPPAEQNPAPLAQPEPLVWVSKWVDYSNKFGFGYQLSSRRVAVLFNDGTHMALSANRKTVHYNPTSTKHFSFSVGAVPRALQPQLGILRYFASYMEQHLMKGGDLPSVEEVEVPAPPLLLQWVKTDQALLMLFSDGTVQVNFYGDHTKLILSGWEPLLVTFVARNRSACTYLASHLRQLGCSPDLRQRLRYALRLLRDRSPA

[8] = molecular target: T1, Protein kinase C epsilon type (Homo sapiens); assay: Binding affinity to human PRKCepsilon at 50 nM by cell-based competition binding assay relative to control in presence of DTT
[9] = molecular target: T3, Tyrosine-protein kinase JAK3 (Homo sapiens); assay: Binding affinity to human JAK3 kinase domain 2 at 50 nM by cell-based competition binding assay relative to control in presence of DTT; how it was run: as §2

Activity [1]: 0.6%
Selectivity ratio [2]: 84
Activity [3]: 4%
SMILES: CO[C@@H]1[C@H](N(C)C(=O)CCC(=O)NCCC(=O)NCCC(=O)NCCC(N)=O)C[C@H]2O[C@]1(C)n1c3ccccc3c3c4c(c5c6ccccc6n2c5c31)C(=O)NC4

Activity [4]: 1%
Activity [5]: 4.6%
SMILES: CO[C@@H]1[C@H](N(C)C(=O)CCC(=O)NCCC(=O)NCCC(=O)NCCC(=O)NCCC(=O)NCCC(=O)NCCC(=O)NCCC(=O)N[C@H]2CSSC[C@@H](C(=O)NCC(N)=O)NC(=O)CNC(=O)[C@H](Cc3ccccc3)NC(=O)[C@H](C(C)C)NC(=O)[C@H](CCCNC(=N)N)NC(=O)[C@H](Cc3ccccc3)NC(=O)[C@H](C(C)C)NC2=O)C[C@H]2O[C@]1(C)n1c3ccccc3c3c4c(c5c6ccccc6n2c5c31)C(=O)NC4 ({Staurosporine-Suc-βAla-βAla-βAla-βAla-βAla-βAla-βAla}-CVFRVFGCG-NH2; disulfide 1-8)

Activity [6]: 79%
Activity [7]: 98%
Activity [8]: 0%
Activity [9]: 16%
SMILES: CO[C@@H]1[C@H](N(C)C(=O)CCC(=O)NCCC(=O)NCCC(=O)NCCC(=O)NCCC(=O)NCCC(=O)NCCC(=O)NCCC(=O)N[C@H]2CNC(=O)C[C@@H](C(N)=O)NC(=O)CNC(=O)[C@H](Cc3ccccc3)NC(=O)[C@H](C(C)C)NC(=O)[C@H](CCCNC(=N)N)NC(=O)[C@H](Cc3ccccc3)NC(=O)[C@H](C(C)C)NC2=O)C[C@H]2O[C@]1(C)n1c3ccccc3c3c4c(c5c6ccccc6n2c5c31)C(=O)NC4 ({Staurosporine-Suc-βAla-βAla-βAla-βAla-βAla-βAla-βAla}-[Dap]VFRVFGD-NH2; lactam 1-8)
